CHOP inh: blocks CHOP induction under ER stress | AID 2732 | CHO-K1 CHOP-promoter luciferase, tunicamycin-induced, 15-18 h | inhibition, % at 10 µM | 3.8% of 220,000 active;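 active = compounds that reduced the stress-induced luciferase reporter signal by more than about 70% of percent inhibition, limit read from the data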
p-CIP stab down: compounds decreasing mouse p/CIP protein stability | Q05BA5 | F442A p/CIP-EGFP cells, EGFP fluorescence, 16 h | decrease of EGFP signal, % at 10 µM | 0.01% of 290,000 active;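 active = EGFP signal decrease of at least 30% at 10 µM or well 3 SD below plate mean, unless failing retest; inactive = the rest, including hits failing retest or dose response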
Target sequence (Q05BA5 1-1403): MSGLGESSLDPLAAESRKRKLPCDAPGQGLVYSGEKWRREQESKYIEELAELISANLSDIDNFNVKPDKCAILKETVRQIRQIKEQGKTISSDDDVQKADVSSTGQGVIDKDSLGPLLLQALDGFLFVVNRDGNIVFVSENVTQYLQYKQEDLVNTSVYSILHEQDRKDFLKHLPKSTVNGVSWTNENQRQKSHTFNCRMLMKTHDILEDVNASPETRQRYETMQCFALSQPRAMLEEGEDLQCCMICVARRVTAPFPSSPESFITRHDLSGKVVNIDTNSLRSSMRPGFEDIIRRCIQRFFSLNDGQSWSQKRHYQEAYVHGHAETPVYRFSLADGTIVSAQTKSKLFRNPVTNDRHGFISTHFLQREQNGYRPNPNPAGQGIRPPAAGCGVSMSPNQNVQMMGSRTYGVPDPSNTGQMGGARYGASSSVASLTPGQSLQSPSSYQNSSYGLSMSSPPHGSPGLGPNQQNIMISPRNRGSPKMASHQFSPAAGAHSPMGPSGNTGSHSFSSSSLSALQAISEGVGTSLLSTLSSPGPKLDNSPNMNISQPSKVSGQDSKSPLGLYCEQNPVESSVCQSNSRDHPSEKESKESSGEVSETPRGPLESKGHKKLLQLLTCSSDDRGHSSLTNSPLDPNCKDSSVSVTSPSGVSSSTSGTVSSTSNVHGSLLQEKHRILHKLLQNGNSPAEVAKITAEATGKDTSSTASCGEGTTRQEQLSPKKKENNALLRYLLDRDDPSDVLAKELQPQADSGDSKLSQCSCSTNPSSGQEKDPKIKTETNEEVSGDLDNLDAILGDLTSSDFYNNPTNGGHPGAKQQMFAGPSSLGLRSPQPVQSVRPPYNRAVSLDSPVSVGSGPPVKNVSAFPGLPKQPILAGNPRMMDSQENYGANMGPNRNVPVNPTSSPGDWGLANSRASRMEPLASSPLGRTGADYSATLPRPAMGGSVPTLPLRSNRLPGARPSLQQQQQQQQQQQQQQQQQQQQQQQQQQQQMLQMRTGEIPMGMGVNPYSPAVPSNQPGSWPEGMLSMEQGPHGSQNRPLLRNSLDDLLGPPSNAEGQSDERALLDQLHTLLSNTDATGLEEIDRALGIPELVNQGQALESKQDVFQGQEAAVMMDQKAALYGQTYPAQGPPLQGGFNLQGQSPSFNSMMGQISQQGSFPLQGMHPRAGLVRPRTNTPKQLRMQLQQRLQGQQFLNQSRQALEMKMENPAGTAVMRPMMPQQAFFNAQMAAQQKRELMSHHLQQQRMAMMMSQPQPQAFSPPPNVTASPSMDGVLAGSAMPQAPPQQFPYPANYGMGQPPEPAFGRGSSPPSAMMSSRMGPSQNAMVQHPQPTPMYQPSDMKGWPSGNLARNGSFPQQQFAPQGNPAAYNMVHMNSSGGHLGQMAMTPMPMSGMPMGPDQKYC
Dynein cargo inh: dynein cargo transport inhibition; AID 1381; 3617.4 mouse cells, GR-EGFP nuclear translocation imaging; test concentration mostly 20 µM; stimulated with dexamethasone, 1 µM; hits give low values; 0.47% of 220,000 active; z-score, hits read low;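 active = plate z-score of nuclear minus cytoplasmic receptor signal below a set negative limit, without overly bright fluorescence or cell loss, cut at about -3.5 in these data, passing the limit was not always enough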;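 also: z-score of nuclear minus cytoplasmic ring GR-EGFP intensity difference per well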
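Buffer or medium: Induction medium lacking tetracycline, stripped serum | Also added: Dexamethasone agonist, 1.0 µM final, for 30 min | Timing: 48 h induction, 1 h compound, 30 min dex at 37 °C | Detection: Formaldehyde fixation, Hoechst nuclear stain, 10x automated fluorescence imaging | Measure: Nuclear versus cytoplasmic GR-EGFP signal, averaged per well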
XBP1 UPR activ: adaptive UPR (XBP1) activation. 0.33% of 330,000 active. activation, % at 20 µM. CHO-XBP1 luciferase reporter, IRE1-XBP1 UPR activation, luminescence; percent of tunicamycin response, DMSO as zero;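 active = versus positive control, 20 µM dose yields 30% or more activation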
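incubation = overnight seeding at 37 °C, 6 h compound treatment at 37 °C | assay system = CHO-XBP1 cells stably carrying IRE1-XBP1-driven luciferase reporter | input = 1000 cells per well | detection = luciferase luminescence | dosing = single point, 20 µM final compound, 1% DMSO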
CHOP UPR activ: apoptotic UPR (CHOP) activation. CHO-CHOP luciferase reporter, luminescence; percent of tunicamycin response over DMSO baseline. activation, % at 10 µM. 0.34% of 330,000 active. AID 449763;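 active = at 10 µM dose, activation of 40% or more, normalized to positive control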
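System: CHO-CHOP luciferase reporter cell line; amount: 500 cells/well; buffer or medium: F12 medium containing 10% fetal bovine serum; incubation: 6 h compound exposure at 37 °C after overnight seeding; measured by: luciferase luminescence after 10 min with Steady-Glo reagent; evaluation: % reporter activation, DMSO baseline versus tunicamycin full activation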
B2AR ag: human beta-2 adrenergic receptor agonism by FAP; 0.43% of 340,000 active; P07550; response, % (no concentration beside the values); Am2.2-beta2AR cells, FAP receptor internalization, flow cytometry;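 active = response above a set limit, near 3 SD of response in nonfluorescent compounds, cut at about 42% in these data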
Large screens that a line does not name were inactive. This is one part of a sample in which hits are shown more often than they occur.

O=C(Nc1ccccc1C(=O)O)/C(=C/c1ccc(Cl)cc1Cl)NC(=O)c1ccco1	none (no result: CHOP inh, Dynein cargo inh)
CCOC(=O)/C(=C\c1ccc(N2CCC(c3ccccc3)=N2)cc1)C(C)=O	none (no result: CHOP inh, p-CIP stab down, Dynein cargo inh, XBP1 UPR activ, CHOP UPR activ)
CCc1cc2ccc(OC)cc2nc1SCC(=O)Nc1cc(C)on1	CHOP inh 82
Cc1ccc(C2CC(=O)C=C(Nc3ccc(Cl)cc3)C2)cc1 (stereo unspecified)	CHOP inh 73
CCN1/C(=C/c2ccc3cc(C)ccc3[n+]2CC)Sc2ccccc21	CHOP inh 108, Dynein cargo inh -5.1 (no result: B2AR ag)
O=Nc1c2cc(-c3ccccc3)[nH]nc-2c2ccccc12	CHOP inh 92 (no result: XBP1 UPR activ, CHOP UPR activ)
Cc1cc(OC(=O)c2cc(F)c(F)cc2Cl)nc(C)n1	none
Cc1nc(Oc2ccccc2)c2ccccc2n1	none
CCOC(=O)c1sc2nc(C(C)C)c3c(c2c1N)CC(C)(C)OC3	CHOP inh 70.2
NC(=NCCC[C@H](N)C(=O)O)NO	none (no result: p-CIP stab down, Dynein cargo inh, XBP1 UPR activ, CHOP UPR activ, B2AR ag)
O=C(N/N=C/c1ccc(F)cc1)c1sccc1OCc1ccc(F)cc1	none
Cc1cccc(NC(=O)c2ccc(S(=O)(=O)N(C)C)cc2)c1	none
Cc1ccccc1CSc1nc2n(n1)C(c1cccs1)C1=C(CCCC1=O)N2 (stereo unspecified)	CHOP inh 78
O=C(c1ccc(CSc2nc3ccncc3[nH]2)cc1)N1CCCCC1	none
Cc1nn(-c2ccccc2)c2sc(C(=O)NNC(=O)COc3cccc4ccccc34)cc12	CHOP inh 92
O=C(c1ccc2ccccc2c1)N1CCN(c2ccc(C(F)(F)F)cn2)CC1	CHOP inh 89
COc1cccc(/C=N/Nc2nc3ccccc3n3cnnc23)c1O	B2AR ag 108.9
COc1ccc(/C=N/NC(=O)CSc2nnc(CCCc3ccc(OC)c(C)c3)o2)cc1	CHOP inh 70
C=CCOC(=O)/C=C/C(=O)NC(N)=O	none
Cc1cccc(N2CCN(C(=O)C34CC5CC(CC(C5)C3)C4)CC2)c1C	CHOP inh 72
C=CCN1C(=O)C2(NNc3ccccc3O2)c2ccccc21 (stereo unspecified)	none
Cc1nn(-c2ccccc2)c2sc(C(=O)NNC(=O)COc3ccccc3)cc12	none
CC1CCN(c2ccc(NC(=O)c3ccc([N+](=O)[O-])o3)cc2)CC1	none (no result: CHOP inh, p-CIP stab down, Dynein cargo inh)
Oc1ccc(-c2csc(-c3cccnc3)n2)c(O)c1	none
Cc1cc(C(=O)COc2cc(F)ccc2[N+](=O)[O-])c(C)n1CC1CCCO1 (stereo unspecified)	none (no result: CHOP inh, p-CIP stab down, Dynein cargo inh)
C[C@@H](O)C1NC(=O)[C@H](CCCCN)NC(=O)c2cc([N+](=O)[O-])cc(I)c2NCCC[C@@H](C(N)=O)NC1=O (stereo partly specified)	none
O/N=C/c1ccc(OCc2ccccc2)c(Br)c1	none (no result: XBP1 UPR activ, CHOP UPR activ)
COC(=O)CCCCCCCCC(O)CN1CCCCC1 (stereo unspecified)	none
C/C=C1\NC(=O)[C@H](C)NC(=O)[C@@H](NC(=O)[C@@H](Cc2ccc(O)cc2)NC(=O)[C@@H](NC(=O)/C(C)=C/C)C(C)C)[C@@H](C)OC(=O)[C@H](CCCCc2ccc(O)cc2)NC(=O)[C@@H](CCC(=O)O)NC1=O	none (no result: CHOP inh, p-CIP stab down, Dynein cargo inh)
CCCCC(=O)Nc1ccc2c3c(cccc13)CC2	B2AR ag 46
COc1cccc(-c2nc(CS(=O)(=O)CC(=O)Nc3cc(C)ccc3C)c(C)o2)c1	CHOP inh 77
O=C(Nc1ccc(Cl)cc1)c1cc2c(cc1O)[nH]c1ccccc12	CHOP inh 77
Cc1ccc(-c2cc(-c3ccccc3)c(C#N)c(Br)n2)cc1	none
Cc1ccc2nc(N3CC(=O)Nc4ccccc43)nc(-c3ccccc3)c2c1	CHOP inh 89 (no result: XBP1 UPR activ, CHOP UPR activ)
CCCCCCc1cc2cc(S(=O)(=O)c3ccc(C)cc3)c(=O)oc2cc1O	CHOP inh 86
Cn1c(=O)c2c(SC3CCCC3)nc(C3CC3)nc2n(C)c1=O	CHOP inh 80
Cc1[nH]nc(-c2ccc(O)cc2O)c1-c1ccc(Cl)cc1	none
CCn1c(=O)[nH]c2cc(C(=O)Nc3cc(C)cc(C)c3)ccc2c1=O	CHOP inh 89
O=C(Nc1nnc(-c2cccs2)s1)c1cccc(F)c1	CHOP inh 93
COc1cc(/C=C(\CC(=O)O)c2nc3ccccc3s2)ccc1OCC(=O)Nc1ccccc1F	none (no result: CHOP inh, p-CIP stab down, Dynein cargo inh, XBP1 UPR activ, CHOP UPR activ)
CCS(=O)(=O)c1ncc(Cl)c(C(=O)Nc2ccc(S(=O)(=O)N(C)c3ccccc3)cc2)n1	none (no result: CHOP inh, Dynein cargo inh)
